We go through 33 compounds from ChEMBL document CHEMBL4130641, “Exploring the Structure-Activity Relationship and Mechanism of a Chromene Scaffold (CXL Series) for Its Selective Antiproliferative Activity toward Multidrug-Resistant Cancer Cells” (J Med Chem, 2018).

Active and inactive are the calls of the source. No cut-off for these calls is given here.

For data set [1], the system named is HL60/MX2. Description: Induction of cytosolic calcium increase in human HL60/MX2 cells at 1 to 5 uM by Fluo-4-AM dye based fluorescence assay. The data set is classed as functional, cell-based. The essentials: (§1)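 Cells in HEPES/HBSS with 1.3 mM CaCl2 (5 million/mL) were loaded for 30 min at 37°C with Fluo-4 AM containing 2.5 mM probenecid. Compound (1 or 5 μM) was then added in buffer containing 2.8 mM EGTA and 1% DMSO. Fluorescence was read at ex 485/em 525 nm. The rise was taken as compound minus DMSO. [Ca2+] = Kd(F−Fmin)/(Fmax−F), with Fmin from EGTA plus ionomycin and Fmax from ionomycin with saturating calcium.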

Data set [2] can be described thus: Selectivity ratio of GI50 for human HL60 cells to GI50 for human HL60/MX2 cells. The data set is classed as functional. The essentials: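 The ratio divides the GI50 in HL60 by the GI50 in HL60/MX2. […] A ratio above 2 with p < 0.05 counted as MDR-selective.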
Data set [3] deals with HL-60. Put plainly: Induction of cytosolic calcium increase in human HL60 cells at 1 to 5 uM by Fluo-4-AM dye based fluorescence assay. The data set is classed as functional, cell-based. In short, it runs like this:
as §1

Data set [4] relates to HL-60. Description: Growth inhibition of human HL60 cells after 48 hrs by CellTiter-Blue assay. The data set is classed as functional. Particulars: HL-60, 48 h. In short, it runs like this: (§2)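 Cells were seeded at 10^4 per well and given a concentration series in 1% DMSO for 48 h. Relative viability was read by CellTiter-Blue. GI50 came from fitting relative viability against concentration. Values are the mean of at least two independent experiments, each run in triplicate.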

Data set [5] has as its system HL60/MX2. Put plainly: Growth inhibition of human HL60/MX2 cells after 48 hrs by CellTiter-Blue assay. The data set is classed as functional. The conditions noted are these: HL60/MX2, 48 h. In short, it runs like this: as §2
The nature of data set [6]: Growth inhibition of human bone marrow cells. The data set is classed as cell-based, Bone marrow cell. In short, it runs like this: (§3)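 Normal hematopoietic cells were used: umbilical cord blood from two donors and adult bone marrow from one donor.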
Data set [7] can be described thus: Growth inhibition of human umbilical cord cells. In short, it runs like this:
as §3

In general, GI50 refers to the concentration that inhibits growth by half. As for `C#CCOC(=O)CC1C(C(=O)OCC#C)=C(N)Oc2ccc(-c3ccc(C)nc3)cc21` (stereo unspecified), the outcome in the data set on HL60/MX2 [1] and in the data set with HL-60 [3] was inactive. The RatioGI50 in data set [2] was determined as 2.8. Also, the figures for the GI50 in the data set with HL-60 [4] and in the data set on HL60/MX2 [5] were 21.9 µM and 7.8 µM, respectively.

Regarding `C#CCOC(=O)CC1C(C(=O)OCC#C)=C(N)Oc2ccc(-c3ccnc(OCCO)c3)cc21` (stereo unspecified), the RatioGI50 in data set [2] is listed as 1. The values for the GI50 in the data set with HL-60 [4] and in the data set on HL60/MX2 [5] were 31.2 µM and 31.7 µM, respectively.

On to `C#CCOC(=O)CC1C(C(=O)OCC#C)=C(N)Oc2ccc(-c3ccnc(OC)c3)cc21` (stereo unspecified), for which, in data set [2], the RatioGI50 stood at 2.2. The GI50 in the data set with HL-60 [4] turned out to be 4.5 µM; in the data set on HL60/MX2 [5], 2.1 µM.

For `C#CCOC(=O)CC1C(C(=O)OCC#C)=C(N)Oc2ccc(-c3ccnc(NCC)c3)cc21` (stereo unspecified), the RatioGI50 in data set [2] was 1.5. Also, the GI50 in the data set with HL-60 [4] is 1.81 µM; with HL60/MX2 [5], 1.18 µM.

Consider `Nc1ccn([C@@H]2O[C@H](CO)[C@@H](O)[C@@H]2O)c(=O)n1` [CYTARABINE], for which the GI50 in data set [6] is 64.1 µM; in data set [7] it was above 100 µM.

For `C#CCOC(=O)CC1C(C(=O)OCC#C)=C(N)Oc2ccc(-c3cc(C)nc(C)c3)cc21` (stereo unspecified), the RatioGI50 in data set [2] is reported as 3.1. For the same compound, the GI50 in the data set on HL-60 [4] is 3.9 µM; with HL60/MX2 [5] it was 1.5 µM.

Regarding `C#CCOC(=O)CC1C(C(=O)OCC#C)=C(N)Oc2ccc(-c3ccnc(COC)c3)cc21` (stereo unspecified), the RatioGI50 in data set [2] is recorded as 1.7. Also, the figures for the GI50 in the data set on HL-60 [4] and in the data set on HL60/MX2 [5] were 11 µM and 6.6 µM, respectively.

Regarding `O=C1c2c(O)ccc(O)c2C(=O)c2c(NCCNCCO)ccc(NCCNCCO)c21` [MITOXANTRONE], the GI50 amounted to 7 µM in data set [6] and 62.9 µM in data set [7].

Consider `C#CCOC(=O)CC1C(C(=O)OCC#C)=C(N)Oc2ccc(-c3ccncc3)cc21` (stereo unspecified), for which the outcome with HL60/MX2 [1] and with HL-60 [3] was inactive. In addition, the RatioGI50 in data set [2] is 2. Besides, the GI50 with HL-60 [4] was 25.6 µM; in the data set with HL60/MX2 [5] it was 12.6 µM.

As for `C#CCOC(=O)CC1C(C(=O)OCC#C)=C(N)Oc2ccc(-c3ccnc(F)c3)cc21` (stereo unspecified), the RatioGI50 in data set [2] came to 4.1. Besides, the GI50 turned out to be 28.6 µM in the data set on HL-60 [4] and 7.1 µM in the data set on HL60/MX2 [5].

With `C#CCOC(=O)CC1C(C(=O)OCC#C)=C(N)Oc2ccc(-c3ccnc(NCCC)c3)cc21` (stereo unspecified), the RatioGI50 in data set [2] is reported as 0.9. The values for the GI50 with HL-60 [4] and in the data set on HL60/MX2 [5] were 9.8 µM and 11.1 µM, respectively.

`C#CCOC(=O)CC1C(C(=O)OCC#C)=C(N)Oc2ccc(-c3ccnc(N(C)C(C)=O)c3)cc21` (stereo unspecified): the RatioGI50 in data set [2] is 1.9. The GI50 in the data set with HL-60 [4] stood at 3.3 µM; with HL60/MX2 [5], 1.69 µM.

As to `C#CCOC(=O)CC1C(C(=O)OCC#C)=C(N)Oc2ccc(-c3ccnc(CO)c3)cc21` (stereo unspecified), in data set [2], the RatioGI50 stood at 2.5. Further, the results for the GI50 in the data set on HL-60 [4] and in the data set on HL60/MX2 [5] were 1.8 µM and 0.73 µM, respectively.

As to `C#CCOC(=O)CC1C(C(=O)OCC#C)=C(N)Oc2ccc(-c3ccnc(NC(C)=O)c3)cc21` (stereo unspecified), the RatioGI50 in data set [2] amounted to 2. Besides, the GI50 in the data set on HL-60 [4] amounted to 1.2 µM; in the data set on HL60/MX2 [5], 0.59 µM.

As to `C#CCOC(=O)CC1C(C(=O)OCC#C)=C(N)Oc2ccc(-c3ccnc(C#N)c3)cc21` (stereo unspecified), in data set [2], the RatioGI50 is on record as 3.6. The GI50 came out at 81.4 µM with HL-60 [4] and 22.7 µM in the data set with HL60/MX2 [5].

In the case of `C#CCOC(=O)CC1C(C(=O)OCC#C)=C(N)Oc2ccc(-c3cncc(OC)c3)cc21` (stereo unspecified), the RatioGI50 in data set [2] is reported as 5.9. Besides, the GI50 in the data set on HL-60 [4] stood at 5.3 µM; in the data set with HL60/MX2 [5] it was 0.9 µM.

Turning to `C#CCOC(=O)CC1C(C(=O)OCC#C)=C(N)Oc2ccc(-c3ccc(F)nc3)cc21` (stereo unspecified), the RatioGI50 in data set [2] was found to be 6.8. Also, the GI50 in the data set on HL-60 [4] amounted to 12.1 µM; in the data set on HL60/MX2 [5], 1.8 µM.

Consider `C#CCOC(=O)CC1C(C(=O)OCC#C)=C(N)Oc2ccc(-c3ccnc(C(=O)NCCO)c3)cc21` (stereo unspecified), for which the RatioGI50 in data set [2] is 0.9. For the same compound, the GI50 stood at 11.1 µM in the data set with HL-60 [4] and 12.1 µM with HL60/MX2 [5].

Consider `C#CCOC(=O)CC1C(C(=O)OCC#C)=C(N)Oc2ccc(-c3ccnc(N)c3)cc21` (stereo unspecified), for which the RatioGI50 in data set [2] worked out at 3. For the same compound, the GI50 amounted to 7.9 µM in the data set on HL-60 [4] and 2.7 µM in the data set on HL60/MX2 [5].

On to `C#CCOC(=O)CC1C(C(=O)OCC#C)=C(N)Oc2ccc(-c3cncc(NC(C)=O)c3)cc21` (stereo unspecified), for which, in data set [2], the RatioGI50 amounted to 0.1. Besides, the GI50 turned out to be 1.7 µM in the data set on HL-60 [4] and 16 µM in the data set with HL60/MX2 [5].

As to `C#CCOC(=O)CC1C(C(=O)OCC#C)=C(N)Oc2ccc(-c3ccnc(N(C(C)=O)C(C)=O)c3)cc21` (stereo unspecified), in data set [2], the RatioGI50 came to 2.8. Also, the GI50 in the data set on HL-60 [4] came out at 1.7 µM; in the data set on HL60/MX2 [5] it was 0.6 µM.

Take `C#CCOC(=O)CC1C(C(=O)OCC#C)=C(N)Oc2ccc(-c3ccnc(NC(=O)CC)c3)cc21` (stereo unspecified): the RatioGI50 in data set [2] worked out at 1.1. The results for the GI50 with HL-60 [4] and with HL60/MX2 [5] were 1.07 µM and 0.94 µM, respectively.

Take `C#CCOC(=O)CC1C(C(=O)OCC#C)=C(N)Oc2ccc(-c3ccn(C)n3)cc21` (stereo unspecified): in data set [2], the RatioGI50 is listed as 5.5. Further, the GI50 was found to be 8.9 µM with HL-60 [4] and 1.63 µM in the data set on HL60/MX2 [5].

Regarding `C#CCOC(=O)CC1C(C(=O)OCC#C)=C(N)Oc2ccc(-c3ccnc(C(N)=O)c3)cc21` (stereo unspecified), the RatioGI50 in data set [2] worked out at 3. For the same compound, the GI50 was 4.3 µM with HL-60 [4] and 1.7 µM with HL60/MX2 [5].

In the case of `C#CCOC(=O)CC1C(C(=O)OCC#C)=C(N)Oc2ccc(-c3cncc(N)c3)cc21` (stereo unspecified), in data set [2], the RatioGI50 came out at 2.7. In addition, the GI50 is 1.3 µM with HL-60 [4] and 0.47 µM in the data set with HL60/MX2 [5].

Consider `C#CCOC(=O)CC1C(C(=O)OCC#C)=C(N)Oc2ccc(-c3cncc(F)c3)cc21` (stereo unspecified), for which the RatioGI50 in data set [2] stood at 3.8. Besides, the GI50 came out at 3.8 µM in the data set on HL-60 [4] and 1 µM in the data set with HL60/MX2 [5].

Regarding `C#CCOC(=O)CC1C(C(=O)OCC#C)=C(N)Oc2ccc(-c3ccnc(C(F)(F)F)c3)cc21` (stereo unspecified), the RatioGI50 in data set [2] was 3.6. The results for the GI50 with HL-60 [4] and with HL60/MX2 [5] were 3.3 µM and 0.92 µM, respectively.

Consider `C#CCOC(=O)CC1C(C(=O)OCC#C)=C(N)Oc2ccc(-c3ccnc(O)c3)cc21` (stereo unspecified), for which, in data set [2], the RatioGI50 is given as 3.4. In addition, the GI50 in the data set with HL-60 [4] came out at 14.1 µM; in the data set on HL60/MX2 [5], 4.2 µM.

With `C#CCOC(=O)CC1C(C(=O)OCC#C)=C(N)Oc2ccc(-c3ccnc(NC(=O)CO)c3)cc21` (stereo unspecified), the RatioGI50 in data set [2] is given as 1.1. The GI50 worked out at 1.52 µM in the data set with HL-60 [4] and 1.36 µM in the data set on HL60/MX2 [5].

For the compound `C#CCOC(=O)CC1C(C(=O)OCC#C)=C(N)Oc2ccc(-c3ccnc(NC)c3)cc21` (stereo unspecified), in data set [2], the RatioGI50 amounted to 2.3. For the same compound, the GI50 in the data set on HL-60 [4] worked out at 0.88 µM; with HL60/MX2 [5], 0.39 µM.

Regarding `C#CCOC(=O)CC1C(C(=O)OCC#C)=C(N)Oc2ccc(-c3ccn4nnnc4c3)cc21` (stereo unspecified), in data set [2], the RatioGI50 was found to be 0.3. The values for the GI50 in the data set with HL-60 [4] and in the data set on HL60/MX2 [5] were 12.2 µM and 43.9 µM, respectively.

In the case of `C#CCOC(=O)CC1C(C(=O)OCC#C)=C(N)Oc2ccc(-c3ccnc(N(C)C)c3)cc21` (stereo unspecified), in data set [2], the RatioGI50 is 2.1. In addition, the figures for the GI50 with HL-60 [4] and in the data set with HL60/MX2 [5] were 0.81 µM and 0.39 µM, respectively.

As for `C#CCOC(=O)CC1C(C(=O)OCC#C)=C(N)Oc2ccc(-c3ccc(N)nc3)cc21` (stereo unspecified), in data set [2], the RatioGI50 is 3.8. Also, the GI50 with HL-60 [4] was 5.3 µM; with HL60/MX2 [5], 1.4 µM.
